In ChEMBL document CHEMBL1143574, “N-[18F] fluoroethylpiperidin-4ylmethyl acetate, a novel lipophilic acetylcholine analogue for PET measurement of brain acetylcholinesterase activity” (J Med Chem, 2005) one finds logD, Total rate and Specificity data, which are given here for eight molecules.

What is called logD is lipophilicity at a set pH, counting ionised and neutral species.

Data set [1] can be described thus: (§1) Partition coefficient (logP) measured in a mixture of 1-octanol/phosphate buffer (0.1 M, pH 7.4). Type of data set: physicochemical. A digest of the protocol:
(§2)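 Labeled ester or metabolite added to 1:1 1-octanol/0.1 M phosphate buffer pH 7.4, shaken vigorously, equilibrated 1 h at room temperature. Phase radioactivity counted by gamma or liquid scintillation counter, purity checked by TLC. Value = organic/aqueous concentration ratio.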

Data set [2] in a line: First-order hydrolysis rate constant in rat cerebral cortical homogenate at a unit tissue concentration (g/mL) without inhibitor. In kind it is ADME, tissue-based. A digest of the protocol: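 Rat (Wistar, male, 8 wk, 210-230 g, n=3) cerebral cortex homogenized in ice-cold 0.1 M phosphate buffer pH 7.4 and diluted. Labeled ester (15 kBq) added to start reaction. Unchanged ester and metabolite separated by TLC and quantified by phosphor imaging. Rate = −ln(A2/A1)/(T2−T1)/C. Statistics by Games-Howell test.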

Data set [3] can be described thus: as §1. Type of data set: physicochemical. A digest of the protocol: as §2
This is another data set of the same source.

The target in data set [4] is T1, Acetylcholinesterase (Rattus norvegicus) (UniProt P37136).
T1 sequence (whole entry): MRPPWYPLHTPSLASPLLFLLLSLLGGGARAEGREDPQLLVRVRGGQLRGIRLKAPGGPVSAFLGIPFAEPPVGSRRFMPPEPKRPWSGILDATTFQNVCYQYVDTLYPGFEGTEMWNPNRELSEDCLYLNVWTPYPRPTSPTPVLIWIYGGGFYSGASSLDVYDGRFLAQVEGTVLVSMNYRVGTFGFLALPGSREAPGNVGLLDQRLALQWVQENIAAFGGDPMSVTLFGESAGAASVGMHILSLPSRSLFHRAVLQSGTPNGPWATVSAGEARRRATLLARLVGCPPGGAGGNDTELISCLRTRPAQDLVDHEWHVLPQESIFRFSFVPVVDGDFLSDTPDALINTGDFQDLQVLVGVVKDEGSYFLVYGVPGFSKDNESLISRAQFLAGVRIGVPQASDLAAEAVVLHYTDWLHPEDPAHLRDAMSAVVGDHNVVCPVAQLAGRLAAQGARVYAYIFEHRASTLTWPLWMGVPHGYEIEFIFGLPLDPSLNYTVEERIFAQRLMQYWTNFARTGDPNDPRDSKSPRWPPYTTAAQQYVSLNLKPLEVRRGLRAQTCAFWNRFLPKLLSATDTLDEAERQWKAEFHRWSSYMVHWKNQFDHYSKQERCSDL
Description: Specificity for rat brain acetylcholinesterase as rate of hydrolysis using BW284c51. A digest of the protocol:
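Rat cerebral cortex homogenate (Wistar, male, 8 wk, n=3) in 0.1 M phosphate buffer pH 7.4, run with labeled ester (15 kBq) with or without BW284c51 (30 nM). Hydrolysis rate measured by TLC and phosphor imaging of remaining ester. Specificity = […].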

[5] abbreviates: tested as the 18F-labelled form.
[6] abbreviates: tested as the 11C-labelled form.

As for `CC(=O)OC1CCN([11CH3])CC1`, the logD in data set [1] was -0.3; in data set [3] it was -2.2. Moreover, the Total rate in data set [2] stood at 1.73 min⁻¹.
`CC(=O)OCC1CCN(CCF)CC1` displayed a Specificity in data set [4] (setting [5]) of 86%.
Molecule `CCC(=O)OC1CCN(C)CC1` displayed a Specificity in data set [4] (setting [6]) of 82%.
In the case of `CC(=O)OC1CCN(C)CC1`, the Specificity in data set [4] (setting [6]) was 97%.
As to `CCC(=O)OC1CCN([11CH3])CC1`, the figures for the log distribution coefficient (logD) in data set [1] and in data set [3] were -0.22 and -2.2, respectively. Moreover, the Total rate in data set [2] stood at 0.41 min⁻¹.
On the same counts, the results for `CC(=O)OCC1CCN(CC[18F])CC1` are 0.04, -1.3 and 1.67 min⁻¹.
Molecule `CC(=O)OC1CCN(CCF)CC1` displayed a Specificity in data set [4] (setting [5]) of 65%.
For `CC(=O)OC1CCN(CC[18F])CC1`, the logD in data set [1] is -0.11; in data set [3], -1.9. In data set [2], this molecule gave a Total rate of 0.1 min⁻¹.
